An excerpt weighted towards active compounds, which were near 3.7% of everything screened.
m-calpain inh – inhibitors of pig calpain II, primary screen, biochemical, fluorogenic peptide substrate, 1536-well; purified calpain II, 30 min; inhibition, % at 16 µM; actives 0.37% (n = 220,000); AID 1236, 2008;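 active = inhibition above about 50%, limit read from the data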
Mdm2 ligase inh – MDM2-luciferase reporter signal enhancers, primary screen, MDM2 E3 ligase inhibitor project, cell-based, luminescence, 1536-well | AID 1230, 2008 | actives 0.11% (n = 210,000) | signal enhancement, % at 5 µM | cell-based MDM2 ubiquitination luciferase reporter, 2 h; 0 = plate control, 100 = twice control, blank-subtracted | E3 ubiquitin-protein ligase Mdm2 (Homo sapiens), Q00987;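 active = signal enhancement of 30% or more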;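 also: luminescence tracks abundance of the self-degrading MDM2-luciferase fusion protein; higher signal means inhibition of MDM2 E3 ligase activity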
Target sequence (Q00987 whole entry, looked up, the tested form may be a part): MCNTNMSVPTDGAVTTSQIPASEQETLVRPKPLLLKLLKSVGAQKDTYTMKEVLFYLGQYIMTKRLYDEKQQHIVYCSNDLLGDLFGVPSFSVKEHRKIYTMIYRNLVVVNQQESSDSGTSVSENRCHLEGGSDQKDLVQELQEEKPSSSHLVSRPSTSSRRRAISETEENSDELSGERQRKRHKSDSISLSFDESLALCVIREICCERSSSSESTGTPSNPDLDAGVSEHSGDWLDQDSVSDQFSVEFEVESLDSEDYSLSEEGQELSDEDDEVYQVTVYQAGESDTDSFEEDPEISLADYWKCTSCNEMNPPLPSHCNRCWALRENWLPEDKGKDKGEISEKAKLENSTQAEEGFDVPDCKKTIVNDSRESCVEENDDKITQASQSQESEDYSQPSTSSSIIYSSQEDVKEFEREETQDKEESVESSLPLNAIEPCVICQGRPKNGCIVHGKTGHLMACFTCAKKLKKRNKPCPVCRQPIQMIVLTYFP
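Timing – 2 h compound exposure at 37 °C · Assay system – mammalian cells stably expressing self-ubiquitinating, self-degrading MDM2 E3–luciferase fusion · Amount – 2000 cells seeded into each well · Measure – % luminescence enhancement versus blank-corrected plate control mean · Measured by – SteadyLite luminescence, 15 min reagent step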
PKD1 kinase inh – inhibitors of human PKD1 kinase, biochemical, fluorescence polarization; Serine/threonine-protein kinase D1 (Homo sapiens), Q15139; inhibition, % (test concentration not listed); actives 0.056% (n = 200,000); PKD1 kinase fluorescence polarization assay; in the data active = inhibition above about 50%
Arbovirus anti – antivirals against arbovirus infection, primary screen, cell-based, full library, 10K replicate subset; arbovirus infection cell-based antiviral screen; inhibition, % at 10 µM; actives 0.37% (n = 200,000); in the data active = inhibition above about 30%
KCC2 mod – KCC2 cotransporter modulators, thallium flux, primary screen, cell-based, HEK293 KCC2, FluoZin-2 fluorescence, MLSMR; Solute carrier family 12 member 5 (Homo sapiens), Q9H2X9; KCC2 cells, thallium flux FluoZin-2 fluorescence; B-score of Tl+ flux slope (higher = more flux/activation; lower = inhibition) at 10 µM; actives 2.2% (n = 190,000);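 active = thallium flux slope and its plate-corrected score both differing from the plate sample mean at a set confidence after two filtering rounds, in either direction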;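 also: slope of fluorescence scaled to starting intensity during 10 to 20 s after thallium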
ROMK primary – ROMK potassium channel modulators, primary screen, cell-based, thallium flux, MLSMR library; ATP-sensitive inward rectifier potassium channel 1 (Homo sapiens), P48048; Tet-inducible ROMK, thallium flux fluorescence; actives lie on both sides; B-score at 10 µM; actives 2% (n = 130,000);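 active = signal ratio slope over the read window, or its plate-corrected B-score, at least 3 SD from the plate mean, either direction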;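 also: B-score of the F/F0 ratio slope over 7 to 12 s after thallium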
KCC2 secondary – KCC2 modulators in sodium-free buffer, confirmation, cell-based, HEK293 KCC2, thallium flux, secondary assay | shares compounds with KCC2 mod | FluoZin2 fluorescence; hits give high values | normalised thallium flux (F/F0 slope) at 10 µM | actives 15% (n = 3,700) | AID 1713, 2009;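 active = thallium flux slope above the same plate's solvent-only control mean plus 3 SD; inconclusive = the two replicate wells disagree; inactive = no significant difference from solvent-only control wells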
KCC2 bumet counter – thallium flux persisting under bumetanide in KCC2 cells, confirmation, counter-screen for KCC2 modulator project, cell-based, HEK293 KCC2, FluoZin2, secondary assay 3; shares compounds with KCC2 mod; HEK293-KCC2 + bumetanide/ouabain; hits give high values; normalized thallium flux at 10 µM; actives 49% (n = 3,700); AID 1714, 2009;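 active = thallium entry rate above the same plate's blocked-transporter control wells by more than 3 SD; inconclusive = the two repeat wells disagree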;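 also: raw slope of fluorescence over initial fluorescence between 10 and 20 s after thallium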
KCC2 secondary2 – KCC2 modulators without ouabain present, confirmation, cell-based, HEK293 KCC2, thallium flux, FluoZin2, secondary assay 2; thallium flux FluoZin2 fluorescence; actives lie on both sides; F/F0 rise rate, 10–20 s post-thallium; normalized thallium flux at 10 µM; actives 23% (n = 3,700); shares compounds with KCC2 mod;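 active = thallium flux slope more than 3 SD above or below the plate's solvent-only control mean, mostly below; inconclusive = the two repeat wells disagreed; inactive = no significant shift from solvent-only controls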;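 also: raw slope with 0.1% DMSO as baseline and bumetanide as block control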
HEK counter1 – thallium flux modulation in parental HEK cells, confirmation, counter-screen for KCC2 modulator project, cell-based, counterscreen 1; HEK293 parental cells, thallium flux FluoZin2, ouabain; baseline-ratio fluorescence slope, 10–20 s after thallium; thallium flux rate (normalised fluorescence) at 10 µM; shares compounds with KCC2 mod; actives 46% (n = 3,700);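 active = thallium flux rate significantly above the same plate's solvent-only control wells, beyond their mean plus 3 SD; inconclusive = the two replicate wells gave conflicting results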
KCC2 ouabain – KCC2 inhibitors and activators, ouabain retest, confirmation, HEK-KCC2 cells; actives 48% (n = 3,700); HEK293-KCC2, thallium flux FluoZin2 fluorescence; bidirectional: low = inhibitor, high = activator; raw Tl+ flux slope (below DMSO = inhibition, above = activation) at 10 µM; shares compounds with KCC2 mod;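 active = thallium flux slope beyond 3 SD from same-plate DMSO control mean in most replicates, usually higher, sometimes lower; inconclusive = repeat tests gave conflicting results; inactive = no significant difference from controls in most replicates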;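 also: slope of initial-normalized fluorescence between seconds 10 and 20 after thallium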
HEK293 Tl flux2 – native HEK Tl+ uptake effects, second counter-screen – HEK cells, counterscreen 2, counter-screen for KCC2 modulator project, confirmation; shares compounds with KCC2 mod; HEK293 parental, thallium flux FluoZin-2 fluorescence slope; thallium flux slope at 10 µM; actives 33% (n = 3,700); AID 1718, 2009;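 active = thallium flux slope above the same plate's solvent-control mean plus 3 SD in both duplicate wells; inconclusive = duplicate wells that disagreed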;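 also: run without ouabain in cells lacking the KCC2 cotransporter; slope of fluorescence scaled to its starting value between 10 and 20 s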
* marks the source's active call; other numbers are inactive results; ? = inconclusive; / = no result shown; ! = not confirmed by another sample.

SMILES | m-calpain inh | Mdm2 ligase inh | PKD1 kinase inh | Arbovirus anti | KCC2 mod | ROMK primary | KCC2 secondary | KCC2 bumet counter | KCC2 secondary2 | HEK counter1 | KCC2 ouabain | HEK293 Tl flux2
COc1ccccc1CNc1n[nH]c(NCc2ccccc2OC)n1 | 15.0 | -10.8 | -7.6 | 1.9 | / | -0.0268 | ? | 0.00498 | 0.0295 | 0.00751 | 0.0181 | 0.0109
COc1ccc(C2(C(=O)NCc3ccccc3Cl)CCOCC2)cc1OC | -25.2 | -4.4 | 2.9 | -0.1 | 0.383 | 0.772 | / | / | / | / | / | /
O=S(=O)(CCN1CCCCC1)Oc1ccc(Cl)cc1Cl | 7.6 | 1.7 | / | / | -0.434 | / | / | / | / | / | / | /
COc1cccc(CNC(=O)CSc2ccc(-c3cccs3)nn2)c1 | -5.8 | -14.3 | 7.0 | 4.9 | -3.17* | 0.176 | 0.015 | 0.00532 | ? | 0.00717 | 0.0143 | 0.0103
Cc1ccc(Cn2c(=O)n(CCC(=O)NCc3ccc4c(c3)OCO4)c(=O)c3ccccc32)cc1 | -4.2 | -18.0 | -7.7 | -6.4 | -1.24 | / | / | / | / | / | / | /
O=C(CN1CCN(c2ccccn2)CC1)Nc1ccc2ccccc2c1 | -5.8 | -15.9 | 8.3 | 4.5 | / | -0.574 | 0.00661 | 0.00416 | 0.0287 | 0.0077 | 0.0171 | 0.00975
Cc1nonc1NC(=O)CSc1ccc(-c2ccccc2)nn1 | -25.2 | -5.7 | -1.1 | -9.8 | -8.02* | -0.345 | 0.00746 | 0.00528 | 0.0217* | 0.00663 | ? | 0.0103
Cc1ccc(Cn2c(SCC(=O)N3CC(=O)Nc4ccccc43)nc3ccccc3c2=O)cc1 | -82.7 | -8.2 | -7.0 | -6.7 | 3.4 | -0.198 | / | / | / | / | / | /
COc1ccc(S(=O)(=O)Nc2ccc(O)c(Sc3ncn[nH]3)c2)cc1 | 15.2 | -0.6 | -4.0 | 5.5 | 0.281 | / | / | / | / | / | / | /
CN=c1scc(-c2ccccc2F)n1/N=C(\C)c1cccnc1 | 45.0 | -9.4 | -6.0 | -7.8 | -3.91* | -0.142 | 0.00702 | 0.00482 | ? | 0.00773 | ? | 0.0109
CN(C)S(=O)(=O)c1ccc(Cl)c(C(=O)Nc2nc3ccccc3[nH]2)c1 | -4.5 | -8.8 | -5.2 | -1.4 | / | 0.568 | 0.00655 | 0.00498 | 0.022* | 0.0077 | 0.0133* | 0.0103
Cc1ccccc1Cn1nc(C)c(NC(=O)c2noc3c2CCc2ccccc2-3)c1C | 27.4 | -1.3 | 10.8 | -2.4 | -3.84* | / | 0.00848 | 0.00681 | 0.0329 | 0.0081 | 0.0193 | 0.0109
CCOC(=O)c1c(CC(C)C)csc1NC(=O)c1ccccc1C(=O)O | 29.2 | -8.6 | / | / | -2.55 | / | / | / | / | / | / | /
O=C(NC1CCCCCC1)C1CCN(c2nc3ccccc3o2)CC1 | 15.7 | -11.5 | 1.0 | 0.4 | / | -2.21 | 0.00937 | 0.00568 | ? | 0.00419 | 0.0181* | 0.0108
Cc1ccc(NC(=S)NCC2CCCO2)cc1C (stereo unspecified) | -17.0 | -5.4 | -15.1 | -1.8 | -0.164 | -0.4 | / | / | / | / | / | /
Cn1c(CSc2nc3ccccc3s2)nnc1SCC(=O)NCc1ccccn1 | -7.8 | 0.4 | -18.1 | 1.6 | -3.98* | 0.474 | 0.00694 | 0.00442 | 0.0304 | 0.00739 | ? | 0.0095
CCOC(=O)c1ccc2c(c1)[nH]c(=S)n2CC | -13.4 | 0.4 | -1.3 | -12.0 | 4.03* | 0.0248 | 0.00575 | 0.0193* | 0.0329 | 0.013* | ? | 0.0158*
COc1ccc(-c2cc(CCCC(=O)NCCc3cc(OC)ccc3OC)no2)cc1 | -28.7 | -8.6 | 11.1 | 5.0 | -4.68* | 0.418 | 0.00714 | 0.00417 | 0.0314 | 0.00711 | 0.0173 | 0.0112
O=C(NC(=S)N1CCN(C/C=C/c2ccccc2)CC1)c1ccc(F)cc1 | 18.3 | -17.9 | / | / | 151* | / | 0.00991* | 0.134* | 0.107* | 0.114* | 0.122* | 0.107*
O=C(c1ccc(S(=O)(=O)Cc2ccccc2F)c([N+](=O)[O-])c1)N1CCCCCC1 | 14.3 | -13.3 | 4.3 | -5.6 | -0.131 | -0.762 | / | / | / | / | / | /
CC(C)Oc1ccc2c(=O)c(-c3ccccc3)coc2c1 | 8.2 | / | -8.5 | -2.1 | -3.56*! | -0.527 | 0.00325* | 0.00545 | 0.028 | ? | 0.014* | 0.00955
CCCCn1c(-c2csc(CCC)c2)n[nH]c1=S | 47.8 | -7.6 | -1.3 | -0.6 | 37.2* | -1.58 | ? | 0.0799* | 0.0442* | 0.0322* | 0.0408* | 0.0314*
CN(C)C(CNc1ncnc2sccc12)c1cccs1 (stereo unspecified) | -11.8 | -19.1 | 7.5 | -3.3 | 1.09 | -1.71 | / | / | / | / | / | /
CC(C)CCn1c(O)c(N=Nc2ccccn2)c2ccccc21 | 32.8 | -17.5 | -8.0 | 2.3 | 6.87* | 0.973 | 0.00923 | 0.0212* | 0.0348 | ? | ? | 0.0129
Cc1ccc(/C=C2\SC(=S)N(/N=C/c3cc([N+](=O)[O-])ccc3O)C2=O)o1 | -7.7 | -22.9 | -0.4 | -2.8 | 3.78* | 1.54 | 0.0101 | 0.0128* | 0.0309 | 0.00958* | 0.028* | 0.0103
COc1ccc(-c2cc(CCCC(=O)N3CCN(c4ccc(OC)cc4)CC3)no2)cc1 | -36.7 | -20.2 | 7.5 | -7.3 | -0.927 | / | / | / | / | / | / | /
c1ccc2nc3c(cc2c1)CCCCCC3 | 1.8 | -11.6 | -1.1 | -5.7 | / | 0.0387 | / | / | / | / | / | /

Screening results (PubChem)
